One experiment concerns Escherichia coli. The experiment can be described thus: Antibacterial activity against Escherichia coli at 10 ug/disc after 48 hrs by disc diffusion assay. Type of experiment: functional. The following applies: read-out: IZ. The essentials:
(§1)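 Target strains grown on nutrient agar plates (9 cm), each spread with 0.6 mL of a 24 h nutrient broth culture and dried 1 h. Samples went onto 7 mm filter paper disks in 10 µL MeOH and were air-dried 1 h before placement. Inhibition zones were checked every 24 h for 4 days. Tetracycline at 10 µg/disk was the positive control, MeOH and formic acid at 10 µL/disk the negatives.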

A further experiment relates to Bacillus cereus. In words: Antibacterial activity against Bacillus cereus at 10 ug/disc after 48 hrs by disc diffusion assay. Type of experiment: functional. The following applies: read-out: IZ. In outline: as §1
A further experiment has as its system Colletotrichum. In words: Antifungal activity against Colletotrichum acutatum at 10 ug/disc after 48 hrs by disc diffusion assay. Type of experiment: functional. The following applies: read-out: IZ. The essentials: (§2)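 Fungal targets grown on potato dextrose agar plates (9 cm), each spread with 0.6 mL of a conidial suspension (ca. 1 × 10^6 conidia/mL H2O) and dried 1 h. Samples went onto 7 mm filter paper disks in 10 µL MeOH, air-dried 1 h, then placed on the plates. Inhibition zones were read every 24 h for 4 days. Filipin at 10 µg/disk was the positive control, MeOH and formic acid at 10 µL/disk the negatives.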
(In agar diffusion tests the substance spreads into inoculated agar from a disc or well.)

The next experiment concerns Botrytis. In words: Antifungal activity against Botrytis cinerea at 10 ug/disc after 48 hrs by disc diffusion assay. Format: functional. The following applies: read-out: IZ. In outline:
as §2

The test system of the next experiment is Beauveria bassiana. The experiment can be described thus: Antifungal activity against Beauveria bassiana at 10 ug/disc after 48 hrs by disc diffusion assay. Type of experiment: functional. The following applies: read-out: IZ. In outline: as §2
The next experiment has as its system Saccharomyces cerevisiae. The experiment can be described thus: Antifungal activity against Saccharomyces cerevisiae at 10 ug/disc after 48 hrs by disc diffusion assay. Type of experiment: functional. The following applies: read-out: IZ. The essentials:
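Yeast grown on 1% yeast extract, 2% peptone, 1.5% agar with either 2% dextrose or 2% glycerol. Plates were spread with 0.5 mL of a suspension in H2O adjusted to OD600 0.5 and dried 1 h. Samples went onto 7 mm paper disks in 10 µL MeOH, air-dried 1 h. Zones were read every 24 h for 4 days. Filipin at 10 µg/disk was the positive control, MeOH and formic acid the negatives.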

The test system of the next experiment is Aedes aegypti. The experiment can be described thus: Induction of locomotory deffect in Aedes aegypti Rockefeller larvae after 24 hrs. Format: functional, organism-based. The essentials: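 Eggs hatched under vacuum for 30 min and larvae kept at 25 °C in tap water with liver powder suspension. At 24 h posthatch, 7–11 larvae per well of a 24-well plate were placed in 0.9 mL food/water. Treatments were added in 100 µL distilled water, and effects were scored 24 h later.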

Molecules are shown by their SMILES.

Regarding `CCCCC[C@@H](O)[C@H]1C(=O)O[C@H](C)[C@@H](O)/C=C/C=C/C=C/C=C/C=C(\C)[C@@H](O)C[C@H](O)C[C@H](O)C[C@H](O)C[C@H](O)C[C@H](O)C[C@@H]1O` [FILIPIN], the zone of inhibition at 10 µg/disc in the experiment with Escherichia coli, in the experiment on Bacillus cereus, with Colletotrichum, in the experiment with Botrytis, with Beauveria bassiana and with Saccharomyces cerevisiae was > 5 mm throughout.

On to `NCC[C@H](O)C[C@H]1NC(=O)[C@H](CO)NC(=O)[C@@H]2C[C@@H](O)CN2C(=O)C2(CC2)NC(=O)[C@H](CO)NC(=O)[C@@H](CO)NC(=O)CCNC1=O` [SERINOCYCLIN A], for which the EC50 in the experiment with Aedes aegypti was found to be 59 ppm.

For `CN(C)[C@@H]1C(O)=C(C(N)=O)C(=O)[C@@]2(O)C(O)=C3C(=O)c4c(O)cccc4[C@@](C)(O)[C@H]3C[C@@H]12` [TETRACYCLINE], the zone of inhibition at 10 µg/disc in the experiment on Escherichia coli, in the experiment with Bacillus cereus, in the experiment with Colletotrichum, with Botrytis, with Beauveria bassiana and with Saccharomyces cerevisiae was > 5 mm each time.

For the origin of these results see ChEMBL document CHEMBL1141435, “Serinocyclins A and B, cyclic heptapeptides from Metarhizium anisopliae” (J Nat Prod, 2007).
